# Measurements taken from ChEMBL document CHEMBL1255347, “Multiclonal outbreak of Klebsiella pneumoniae producing extended-spectrum beta-lactamase CTX-M-2 and novel variant CTX-M-59 in a neonatal intensive care unit in Brazil” (2008).
# What was measured:
# [1] = tested on: Klebsiella pneumoniae; assay: Antimicrobial activity against CTX-M-59 and TEM-1 producing Klebsiella pneumoniae transconjugants/transformants with PFGE pulsotype C by Etest in presence of clavulanic acid; format: functional
# Method in brief: (§1)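 The recipient was E. coli XL1-Blue Rifr NAr. Plasmids moved by broth mating, with transconjugants selected on LB agar containing ampicillin, rifampin and nalidixic acid, each at 50 μg/ml. Where mating failed, alkaline-lysis plasmid extracts were electroporated and selected on ampicillin 50 μg/ml. β-lactam MICs were read by Etest, with and without clavulanic acid.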
# [2] = tested on: Escherichia coli; assay: Antimicrobial activity against Escherichia coli str. K-12 substr. DH10B harboring plasmid CTX-M-2 in presence of clavulanic acid; format: functional; conditions: K-12 DH10B
# Method in brief: (§2)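 blaCTX-M PCR products were cut with XbaI/BamHI and cloned into pBC-SK(−), then electroporated into E. coli DH10B. Transformants were selected on LB agar with ampicillin 50 μg/ml and chloramphenicol 30 μg/ml, and sequences were confirmed. These clones were used for β-lactam MICs, with and without clavulanic acid.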
# [3] = tested on: Klebsiella pneumoniae; assay: Antimicrobial activity against CTX-M-2 and TEM-1 producing Klebsiella pneumoniae transconjugants/transformants with PFGE pulsotype H by Etest in presence of clavulanic acid; format: functional
# [4] = tested on: Klebsiella pneumoniae; assay: Antimicrobial activity against CTX-M-2 producing Klebsiella pneumoniae with PFGE pulsotype F by Etest in presence of clavulanic acid; format: functional
# Method in brief: (§3)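 Clinical K. pneumoniae isolates from a neonatal ICU outbreak near São Paulo were typed by XbaI PFGE using Tenover criteria. Cultures were grown in LB broth at 37°C. Etest MICs followed the manufacturer's instructions, with cefotaxime and ceftazidime each tested with and without clavulanic acid.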
# [5] = tested on: Klebsiella pneumoniae; assay: Antimicrobial activity against SHV-5 producing Klebsiella pneumoniae transconjugants/transformants with PFGE pulsotype D by Etest in presence of clavulanic acid; format: functional; method in brief: as §1
# [6] = tested on: Klebsiella pneumoniae; assay: Antimicrobial activity against CTX-M-2 producing Klebsiella pneumoniae with PFGE pulsotype J by Etest in presence of clavulanic acid; format: functional; method in brief: as §3
# [7] = tested on: Klebsiella pneumoniae; assay: Antimicrobial activity against CTX-M-2 and TEM-1 producing Klebsiella pneumoniae transconjugants/transformants with PFGE pulsotype F by Etest in presence of clavulanic acid; format: functional; method in brief: as §1
# [8] = tested on: Klebsiella pneumoniae; assay: Antimicrobial activity against CTX-M-59 producing Klebsiella pneumoniae with PFGE pulsotype G by Etest; format: functional; method in brief: as §3
# [9] = tested on: Klebsiella pneumoniae; assay: Antimicrobial activity against CTX-M-59 and TEM-1 producing Klebsiella pneumoniae transconjugants/transformants with PFGE pulsotype G by Etest in presence of clavulanic acid; format: functional; method in brief: as §1
# [10] = tested on: Klebsiella pneumoniae; assay: Antimicrobial activity against CTX-M-2 producing Klebsiella pneumoniae with PFGE pulsotype I by Etest in presence of clavulanic acid; format: functional; method in brief: as §3
# [11] = tested on: Klebsiella pneumoniae; assay: Antimicrobial activity against CTX-M-2 producing Klebsiella pneumoniae with PFGE pulsotype I by Etest; format: functional
# [12] = tested on: Klebsiella pneumoniae; assay: Antimicrobial activity against CTX-M-2 producing Klebsiella pneumoniae with PFGE pulsotype H by Etest in presence of clavulanic acid; format: functional
# Method in brief: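 Etest strips used per manufacturer's instructions to read MICs of cefotaxime and ceftazidime, each with clavulanic acid, on clinical NICU K. pneumoniae outbreak isolates. Isolates were typed by XbaI PFGE using Tenover criteria and routinely grown in LB broth at 37°C.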
# [13] = tested on: Klebsiella pneumoniae; assay: Antimicrobial activity against CTX-M-2 and TEM-1 producing Klebsiella pneumoniae transconjugants/transformants with PFGE pulsotype I by Etest in presence of clavulanic acid; format: functional; method in brief: as §1
# [14] = tested on: Klebsiella pneumoniae; assay: Antimicrobial activity against CTX-M-2 producing Klebsiella pneumoniae with PFGE pulsotype H by Etest; format: functional; method in brief: as §3
# [15] = tested on: Klebsiella pneumoniae; assay: Antimicrobial activity against CTX-M-2 producing Klebsiella pneumoniae with PFGE pulsotype A by Etest; format: functional; method in brief: as §3
# [16] = tested on: Klebsiella pneumoniae; assay: Antimicrobial activity against SHV-5 producing Klebsiella pneumoniae transconjugants/transformants with PFGE pulsotype D by Etest; format: functional; method in brief: as §1
# [17] = tested on: Escherichia coli; assay: Antimicrobial activity against CTX-M-2 and TEM-1 producing Escherichia coli transconjugants/transformants with PFGE pulsotype A by Etest in presence of clavulanic acid
# [18] = tested on: Klebsiella pneumoniae; assay: Antimicrobial activity against CTX-M-59 producing Klebsiella pneumoniae with PFGE pulsotype E by Etest in presence of clavulanic acid; format: functional
# Method in brief: (§4)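 MICs were determined by Etest strips following the manufacturer's instructions, using cefotaxime and ceftazidime each combined with clavulanic acid. The test strains were clinical NICU outbreak isolates confirmed as ESBL producers by disk diffusion. Pulsotypes were assigned by XbaI PFGE using Tenover relatedness criteria. Cultures were routinely grown in LB broth at 37°C.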
# [19] = tested on: Klebsiella pneumoniae; assay: Antimicrobial activity against CTX-M-2 producing Klebsiella pneumoniae with PFGE pulsotype B by Etest; format: functional; method in brief: as §3
# [20] = tested on: Klebsiella pneumoniae; assay: Antimicrobial activity against CTX-M-59 producing Klebsiella pneumoniae with PFGE pulsotype C by Etest in presence of clavulanic acid; format: functional; method in brief: as §3
# [21] = tested on: Klebsiella pneumoniae; assay: Antimicrobial activity against SHV-5 producing Klebsiella pneumoniae with PFGE pulsotype D by Etest; format: functional; method in brief: as §3
# [22] = tested on: Klebsiella pneumoniae; assay: Antimicrobial activity against CTX-M-59 producing Klebsiella pneumoniae with PFGE pulsotype C by Etest; format: functional
# [23] = tested on: Klebsiella pneumoniae; assay: Antimicrobial activity against CTX-M-59 producing Klebsiella pneumoniae with PFGE pulsotype E by Etest; format: functional
# [24] = tested on: Klebsiella pneumoniae; assay: Antimicrobial activity against CTX-M-59 and TEM-1 producing Klebsiella pneumoniae transconjugants/transformants with PFGE pulsotype E by Etest in presence of clavulanic acid; format: functional; method in brief: as §1
# [25] = tested on: Klebsiella pneumoniae; assay: Antimicrobial activity against SHV-5 producing Klebsiella pneumoniae with PFGE pulsotype D by Etest in presence of clavulanic acid; format: functional
# [26] = tested on: Escherichia coli; assay: Antimicrobial activity against Escherichia coli str. K-12 substr. DH10B harboring plasmid CTX-M-59 in presence of clavulanic acid; format: functional; conditions: K-12 DH10B; method in brief: as §2
# [27] = tested on: Klebsiella pneumoniae; assay: Antimicrobial activity against CTX-M-2 producing Klebsiella pneumoniae with PFGE pulsotype F by Etest; format: functional
# [28] = tested on: Klebsiella pneumoniae; assay: Antimicrobial activity against CTX-M-59 producing Klebsiella pneumoniae with PFGE pulsotype G by Etest in presence of clavulanic acid; format: functional; method in brief: as §4
# [29] = tested on: Klebsiella pneumoniae; assay: Antimicrobial activity against CTX-M-2 and TEM-1 producing Klebsiella pneumoniae transconjugants/transformants with PFGE pulsotype J by Etest in presence of clavulanic acid; format: functional; method in brief: as §1
# [30] = tested on: Klebsiella pneumoniae; assay: Antimicrobial activity against CTX-M-2 producing Klebsiella pneumoniae with PFGE pulsotype J by Etest; format: functional
# [31] = tested on: Escherichia coli; assay: Antimicrobial activity against Escherichia coli str. K-12 substr. DH10B harboring plasmid CTX-M-2; format: functional; conditions: K-12 DH10B; method in brief: as §2
# [32] = tested on: Klebsiella pneumoniae; assay: Antimicrobial activity against CTX-M-2 producing Klebsiella pneumoniae with PFGE pulsotype A by Etest in presence of clavulanic acid; format: functional; method in brief: as §3
# [33] = tested on: Klebsiella pneumoniae; assay: Antimicrobial activity against CTX-M-2 producing Klebsiella pneumoniae with PFGE pulsotype B by Etest in presence of clavulanic acid; format: functional; method in brief: as §3
# [34] = tested on: Klebsiella pneumoniae; assay: Antimicrobial activity against CTX-M-2 and TEM-1 producing Klebsiella pneumoniae transconjugants/transformants with PFGE pulsotype B by Etest in presence of clavulanic acid; format: functional; method in brief: as §1
# [35] = tested on: Escherichia coli; assay: Antimicrobial activity against Escherichia coli str. K-12 substr. DH10B harboring plasmid CTX-M-59; format: functional; conditions: K-12 DH10B; method in brief: as §2
smiles,measurement,setting,value
CO/N=C(\C(=O)N[C@@H]1C(=O)N2C(C(=O)O)=C(COC(C)=O)CS[C@H]12)c1csc(N)n1 [CEFOTAXIME],MIC,[1],0.19 µg/mL
same,MIC,[2],0.094 µg/mL
same,MIC,[3],0.94 µg/mL
same,MIC,[4],0.094 µg/mL
same,MIC,[5],0.47 µg/mL
same,MIC,[6],0.094 µg/mL
same,MIC,[7],0.125 µg/mL
same,MIC,[8],> 256 µg/mL
same,MIC,[9],0.19 µg/mL
same,MIC,[10],0.094 µg/mL
same,MIC,[11],> 256 µg/mL
same,MIC,[12],1 µg/mL
same,MIC,[13],0.125 µg/mL
same,MIC,[14],> 256 µg/mL
same,MIC,[15],> 256 µg/mL
same,MIC,[16],12 µg/mL
same,MIC,[17],0.094 µg/mL
same,MIC,[18],0.125 µg/mL
same,MIC,[19],> 256 µg/mL
same,MIC,[20],0.094 µg/mL
same,MIC,[21],48 µg/mL
same,MIC,[22],> 256 µg/mL
same,MIC,[23],> 256 µg/mL
same,MIC,[24],0.25 µg/mL
same,MIC,[25],0.047 µg/mL
same,MIC,[26],0.094 µg/mL
same,MIC,[27],> 256 µg/mL
same,MIC,[28],0.5 µg/mL
same,MIC,[29],0.125 µg/mL
same,MIC,[30],> 256 µg/mL
same,MIC,[31],128 µg/mL
same,MIC,[32],0.094 µg/mL
same,MIC,[33],0.094 µg/mL
same,MIC,[34],0.094 µg/mL
same,MIC,[35],96 µg/mL
